Source: ChEMBL document CHEMBL1649126, “Debio 025, a cyclophilin binding molecule, is highly efficient in clearing hepatitis C virus (HCV) replicon-containing cells when used alone or in combination with specifically targeted antiviral therapy for HCV (STAT-C) inhibitors” (Antimicrob Agents Chemother, 2009)
Activity calls are given as the source filed them. The calls are words filed in the database; no cut-off is given here.

How the values were obtained:
Hepatitis C virus [1] = assay: Antiviral activity against R479-resistant HCV genotype 1b infected in human Huh-9-13 cells assessed as reduction in viral replication after 3 days by quantitative RT-PCR; format: functional, organism-based, Hepacivirus hominis; conditions: 72 h
Summary of the method: (§1)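 Huh 9-13 cells carrying a subgenomic HCV replicon were seeded at 5 x 10^3 cells/well in medium with G418 and incubated 24 h at 37°C. Serial dilutions were then added in G418-free medium for 3 days. Cells were lysed, heated 15 min at 75°C, and replicon RNA was quantified by RT-qPCR against a neomycin plasmid standard. EC50 is the 50% RNA reduction versus untreated cells.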

Hepatitis C virus [2] = assay: Antiviral activity against compound-resistant HCV genotype 1b infected in human Huh-9-13 cells assessed as reduction in viral replication after 3 days by quantitative RT-PCR; format: functional, organism-based, Hepacivirus hominis; conditions: 72 h; summary of the method: as §1
Hepatitis C virus [3] = assay: Antiviral activity against HCV genotype 1b infected in human Huh-9-13 cells assessed as reduction in viral replication after 3 days by quantitative RT-PCR; format: functional, organism-based, Hepacivirus hominis; conditions: 72 h; summary of the method: as §1
Hepatitis C virus [4] = assay: Antiviral activity against VX 950-resistant HCV genotype 1b infected in human Huh-9-13 cells assessed as reduction in viral replication after 3 days by quantitative RT-PCR; format: functional, organism-based, Hepacivirus hominis; conditions: 72 h; summary of the method: as §1
Hepatitis C virus [5] = assay: Antiviral activity against cyclosporine-resistant HCV genotype 1b infected in human Huh-9-13 cells assessed as reduction in viral replication after 3 days by quantitative RT-PCR; format: functional, organism-based, Hepacivirus hominis; conditions: 72 h; summary of the method: as §1
Hepatitis C virus [6] = assay: Antiviral activity against BILN 2061-resistant HCV genotype 1b infected in human Huh-9-13 cells assessed as reduction in viral replication after 3 days by quantitative RT-PCR; format: functional, organism-based, Hepacivirus hominis; conditions: 72 h; summary of the method: as §1
Hepatitis C virus [7] = assay: Antiviral activity against 2'-C-methyl-2'-fluoro-cytidine-resistant HCV genotype 1b infected in human Huh-9-13 cells assessed as reduction in viral replication after 3 days by quantitative RT-PCR; format: functional, organism-based, Hepacivirus hominis; conditions: 72 h; summary of the method: as §1
Hepatitis C virus [8] = assay: Antiviral activity against HCV genotype 1b infected in human Huh-9-13 cells assessed as reduction in viral replication selected after 2 passages at 30 ug/ml by quantitative RT-PCR; format: functional, organism-based; conditions: Hepacivirus hominis
Summary of the method: (§2)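 Huh 9-13 replicon cells were seeded at 3 x 10^5 per 25-cm2 flask without G418, with compound. They were passaged at about 90% confluence and reseeded at 3 x 10^5 with the same concentration. HCV RNA was measured by RT-qPCR at each passage as % of the untreated control at the same passage. In rebound, compound was removed and G418 (1,000 µg/ml) restored.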

Hepatitis C virus [9] = assay: Antiviral activity against HCV genotype 1b infected in human Huh-9-13 cells assessed as reduction in viral replication selected after 3 passages at 30 ug/ml by quantitative RT-PCR; format: functional, organism-based; conditions: Hepacivirus hominis; summary of the method: as §2
Hepatitis C virus [10] = assay: Antiviral activity against HCV genotype 1b infected in human Huh-9-13 cells assessed as reduction in viral replication selected at 0.1 uM by quantitative RT-PCR; format: functional, organism-based; conditions: Hepacivirus hominis
Hepatitis C virus [11] = assay: Antiviral activity against HCV genotype 1b infected in human Huh-9-13 cells assessed as reduction in viral replication selected after 5 passages at 4 uM by quantitative RT-PCR relative to wild type virus; format: functional, Hepacivirus hominis
Summary of the method: (§3)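 Resistant replicons were selected by passaging Huh 9-13 cells under 1 mg/ml G418 with gradually increasing inhibitor concentrations.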

Hepatitis C virus [12] = assay: Antiviral activity against HCV genotype 1b infected in human Huh-9-13 cells assessed as reduction in viral replication selected after 7 passages at 15 uM by quantitative RT-PCR relative to wild type virus; format: functional, Hepacivirus hominis; summary of the method: as §3
Hepatitis C virus [13] = assay: Antiviral activity against HCV genotype 1b infected in human Huh-9-13 cells assessed as reduction in viral replication selected after 5 passages at 4 uM by quantitative RT-PCR; format: functional, organism-based; conditions: Hepacivirus hominis; summary of the method: as §3
Hepatitis C virus [14] = assay: Antiviral activity against HCV genotype 1b infected in human Huh-9-13 cells assessed as reduction in viral replication selected at 0.5 uM by quantitative RT-PCR; format: functional, organism-based; conditions: Hepacivirus hominis
Hepatitis C virus [15] = assay: Antiviral activity against HCV genotype 1b infected in human Huh-9-13 cells assessed as reduction in viral replication selected after 7 passages at 30 ug/ml by quantitative RT-PCR […]; format: functional, organism-based; conditions: Hepacivirus hominis
Hepatitis C virus [16] = assay: Antiviral activity against HCV genotype 1b infected in human Huh-9-13 cells assessed as reduction in viral replication selected after 2 passages at 5 ug/ml by quantitative RT-PCR; format: functional, organism-based; conditions: Hepacivirus hominis; summary of the method: as §2
Hepatitis C virus [17] = assay: Antiviral activity against HCV genotype 1b infected in human Huh-9-13 cells assessed as reduction in viral replication selected after 3 passages at 1 ug/ml by quantitative RT-PCR […]; format: functional, organism-based; conditions: Hepacivirus hominis
Hepatitis C virus [18] = assay: Antiviral activity against HCV genotype 1b infected in human Huh-9-13 cells assessed as reduction in viral replication selected after 7 passages at 0.25 ug/ml by quantitative RT-PCR; format: functional, organism-based; conditions: Hepacivirus hominis
Summary of the method: (§4)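 Clearance-rebound in Huh 9-13 replicon cells over seven consecutive passages without G418, using twofold dilutions from 0.50 to 0.016 µg/ml. Rebound passages omitted compound under 1,000 µg/ml G418. Remaining HCV RNA was measured by RT-qPCR each passage as % of the untreated control at the same passage number.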

[19] = Cytotoxicity against human Huh-9-13 cells at 5 ug/ml after 3 days by MTT assay; format: cell-based; conditions: 72 h
Hepatitis C virus [20] = assay: Antiviral activity against HCV genotype 1b infected in human Huh-9-13 cells assessed as reduction in viral replication selected after 8 passages at 0.25 ug/ml by quantitative RT-PCR; format: functional, organism-based; conditions: Hepacivirus hominis; summary of the method: as §4
Hepatitis C virus [21] = assay: Antiviral activity against HCV genotype 1b infected in human Huh-9-13 cells assessed as reduction in viral replication selected after 1 passages at 5 ug/ml by quantitative RT-PCR; format: functional, Hepacivirus hominis; summary of the method: as §2
[22] = Cytotoxicity against human Huh-9-13 cells at 30 ug/ml after 3 days by MTT assay; format: cell-based; conditions: 72 h
Hepatitis C virus [23] = assay: Antiviral activity against HCV genotype 1b infected in human Huh-9-13 cells assessed as reduction in viral replication selected after 2 passages at 1 ug/ml by quantitative RT-PCR; format: functional, organism-based; conditions: Hepacivirus hominis; summary of the method: as §2
Hepatitis C virus [24] = assay: Antiviral activity against HCV genotype 1b infected in human Huh-9-13 cells assessed as reduction in viral replication selected after 7 passages at 5 ug/ml by quantitative RT-PCR […]; format: functional, organism-based; conditions: Hepacivirus hominis
Hepatitis C virus [25] = assay: Antiviral activity against HCV genotype 1b infected in human Huh-9-13 cells assessed as reduction in viral replication selected after 1 passages at 0.82 uM by quantitative RT-PCR; format: functional, Hepacivirus hominis; summary of the method: as §2
[26] = Cytotoxicity against human Huh-9-13 cells at 1 ug/ml after 3 days by MTT assay; format: cell-based; conditions: 72 h
Hepatitis C virus [27] = assay: Antiviral activity against HCV genotype 1b infected in human Huh-9-13 cells assessed as reduction in viral replication selected after 5 passages at 1 uM by quantitative RT-PCR relative to wild type virus; format: functional, Hepacivirus hominis
Hepatitis C virus [28] = assay: Antiviral activity against HCV genotype 1b infected in human Huh-9-13 cells assessed as reduction in viral replication selected after 5 passages at 1 uM by quantitative RT-PCR; format: functional, organism-based; conditions: Hepacivirus hominis; summary of the method: as §3
Hepatitis C virus [29] = assay: Antiviral activity against HCV genotype 1b infected in human Huh-9-13 cells assessed as reduction in viral replication selected after 6 passages at 2 uM by quantitative RT-PCR; format: functional, organism-based; conditions: Hepacivirus hominis; summary of the method: as §3
Hepatitis C virus [30] = assay: Antiviral activity against HCV genotype 1b infected in human Huh-9-13 cells assessed as reduction in viral replication selected after 6 passages at 2 uM by quantitative RT-PCR relative to wild type virus; format: functional, Hepacivirus hominis; summary of the method: as §3

## C[C@@]1(O)[C@H](O)[C@@H](CO)O[C@H]1n1ccc(N)nc1=O
Hepatitis C virus [1]
  EC50: 1.16 µM
Hepatitis C virus [2]
  EC50: 0.11 µM
Hepatitis C virus [3]
  EC50: 0.41 µM
Hepatitis C virus [4]
  EC50: 1.01 µM
Hepatitis C virus [5]
  EC50: 0.21 µM
Hepatitis C virus [6]
  EC50: 0.04 µM
Hepatitis C virus [7]
  EC50: 30.2 µM

## NC(=O)c1ncn([C@@H]2O[C@H](CO)[C@@H](O)[C@H]2O)n1
Hepatitis C virus [8]
  inhibition: inactive
Hepatitis C virus [9]
  inhibition: inactive

## [N-]=[N+]=N[C@]1(CO)O[C@@H](n2ccc(N)nc2=O)[C@H](O)[C@@H]1O [4'-AZIDOCYTIDINE]
Hepatitis C virus [1]
  EC50: 15.7 µM
Hepatitis C virus [10]
  inhibition: inactive
Hepatitis C virus [11]
  fold change (FC): 3
Hepatitis C virus [2]
  EC50: 0.12 µM
Hepatitis C virus [4]
  EC50: 0.69 µM
Hepatitis C virus [12]
  fold change (FC): 8
Hepatitis C virus [13]
  Activity: inactive
Hepatitis C virus [5]
  EC50: 0.26 µM
Hepatitis C virus [6]
  EC50: 0.02 µM
Hepatitis C virus [14]
  inhibition: Active
Hepatitis C virus [7]
  EC50: 3.38 µM

## C/C=C/C[C@@H](C)[C@@H](O)[C@H]1C(=O)N[C@@H](CC)C(=O)N(C)[C@H](C)C(=O)N(CC)[C@@H](C(C)C)C(=O)N[C@@H](C(C)C)C(=O)N(C)[C@@H](CC(C)C)C(=O)N[C@@H](C)C(=O)N[C@H](C)C(=O)N(C)[C@@H](CC(C)C)C(=O)N(C)[C@@H](CC(C)C)C(=O)N(C)[C@@H](C(C)C)C(=O)N1C [ALISPORIVIR]
Hepatitis C virus [1]
  EC50: 2.76 µM
Hepatitis C virus [15]
  inhibition: inactive
Hepatitis C virus [2]
  EC50: 2.72 µM
Hepatitis C virus [16]
  inhibition: inactive
Hepatitis C virus [17]
  Activity: Active
Hepatitis C virus [3]
  EC50: 0.04 µM
Hepatitis C virus [4]
  EC50: 0.36 µM
Hepatitis C virus [18]
  inhibition: Active
[19]
  Activity: Non-toxic
Hepatitis C virus [20]
  Activity: Active
Hepatitis C virus [21]
  inhibition at 5 µg/mL: 96.5%
Hepatitis C virus [5]
  EC50: 3.01 µM
Hepatitis C virus [6]
  EC50: 0.004 µM
[22]
  Activity: Non-toxic
Hepatitis C virus [23]
  inhibition: inactive
Hepatitis C virus [24]
  inhibition: inactive
Hepatitis C virus [25]
  inhibition at 0.82 µM: 96.5%
[26]
  Activity: Non-toxic
Hepatitis C virus [7]
  EC50: 0.41 µM

## COc1ccc2c(O[C@@H]3C[C@H]4C(=O)N[C@]5(C(=O)O)C[C@H]5/C=C\CCCCC[C@H](NC(=O)OC5CCCC5)C(=O)N4C3)cc(-c3csc(NC(C)C)n3)nc2c1 [CILUPREVIR]
Hepatitis C virus [1]
  EC50: 2.16 µM
Hepatitis C virus [2]
  EC50: 0.1 µM
Hepatitis C virus [4]
  EC50: 0.31 µM
Hepatitis C virus [27]
  fold change (FC): 50
Hepatitis C virus [28]
  inhibition: inactive
Hepatitis C virus [5]
  EC50: 0.17 µM
Hepatitis C virus [6]
  EC50: 1.25 µM
Hepatitis C virus [7]
  EC50: 0.29 µM

## C/C=C/C[C@@H](C)[C@@H](O)[C@H]1C(=O)N[C@@H](CC)C(=O)N(C)CC(=O)N(C)[C@@H](CC(C)C)C(=O)N[C@@H](C(C)C)C(=O)N(C)[C@@H](CC(C)C)C(=O)N[C@@H](C)C(=O)N[C@H](C)C(=O)N(C)[C@@H](CC(C)C)C(=O)N(C)[C@@H](CC(C)C)C(=O)N(C)[C@@H](C(C)C)C(=O)N1C [CYCLOSPORINE]
Hepatitis C virus [1]
  EC50: 1.98 µM
Hepatitis C virus [2]
  EC50: 0.35 µM
Hepatitis C virus [4]
  EC50: 0.49 µM
Hepatitis C virus [5]
  EC50: 3.85 µM
Hepatitis C virus [6]
  EC50: 0.004 µM
Hepatitis C virus [7]
  EC50: 0.4 µM

## CCC[C@H](NC(=O)[C@@H]1[C@H]2CCC[C@H]2CN1C(=O)[C@@H](NC(=O)[C@@H](NC(=O)c1cnccn1)C1CCCCC1)C(C)(C)C)C(=O)C(=O)NC1CC1 [TELAPREVIR]
Hepatitis C virus [2]
  EC50: 0.09 µM
Hepatitis C virus [16]
  inhibition: inactive
Hepatitis C virus [29]
  inhibition: inactive
Hepatitis C virus [3]
  EC50: 0.58 µM
Hepatitis C virus [4]
  EC50: 14 µM
Hepatitis C virus [21]
  inhibition at 5 µg/mL: 96.5%
Hepatitis C virus [6]
  EC50: 0.79 µM
Hepatitis C virus [23]
  inhibition: inactive
Hepatitis C virus [30]
  fold change (FC): 4
Hepatitis C virus [25]
  inhibition at 0.82 µM: 96.5%
Hepatitis C virus [7]
  EC50: 1.02 µM
